Results published in ChEMBL document CHEMBL2021802, “Synthesis and Evaluation of the Metabolites of AMG 221, a Clinical Candidate for the Treatment of Type 2 Diabetes” (ACS Med Chem Lett, 2011).

How the values were obtained:
[1] = test system: Plasma; test: Free plasma concentration in po dosed mouse after 4 hrs; type: ADME, organism-based; details: in vivo
[2] = Plasma protein binding in po dosed mouse after 4 hrs; type: ADME, organism-based; details: read-out: PPB (converted)
[3] = in vivo; details: mouse, adipose tissue fat / plasma, po, 50 mg/kg
[4] = Oral bioavailability in Sprague-Dawley rat at 10 mg/kg; type: ADME, organism-based; details: in vivo
Outline: (§1)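 Male Sprague-Dawley rats. IV dosing at 2 mg/kg in DMSO. Oral dosing at 10 mg/kg in 0.1% Tween-80/0.5% CMC/99.4% water. Reported: CL, Vss, t1/2 (terminal t1/2 where marked), MRT and oral F.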

[5] = Terminal half life in Sprague-Dawley rat at 2 mg/kg, iv and 10 mg/kg, po; type: ADME, organism-based; details: in vivo, read-out: beta t1/2 (converted); outline: as §1
[6] = Clearance in Sprague-Dawley rat at 2 mg/kg, iv and 10 mg/kg, po; type: ADME, organism-based; details: in vivo; outline: as §1
[7] = Oral bioavailability in CD1 mouse at 10 mg/kg; type: ADME, organism-based; details: in vivo
Outline: (§2)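 Male CD1 mice. IV dosing at 2 mg/kg, formulated either in 20% captisol/80% water or in 10% dimethylacetamide/23% water/67% PEG 400. Oral dosing at 10 mg/kg, formulated either in 10% Pluronic F108/90% OraPlus or in 0.1% Tween-80/0.5% CMC in water. Reported: CL, Vss, t1/2 and oral F.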

[8] = Volume of distribution at steady state in CD1 mouse at 2 mg/kg, iv and 10 mg/kg, po; type: ADME, organism-based; details: in vivo, read-out: Vdss; outline: as §2
[9] = Half life in CD1 mouse at 2 mg/kg, iv and 10 mg/kg, po; type: ADME, organism-based; details: in vivo; outline: as §2
[10] = Volume of distribution at steady state in Sprague-Dawley rat at 2 mg/kg, iv and 10 mg/kg, po; type: ADME, organism-based; details: in vivo, read-out: Vdss; outline: as §1
[11] = Clearance in CD1 mouse at 2 mg/kg, iv and 10 mg/kg, po; type: ADME, organism-based; details: in vivo; outline: as §2
[12] = Drug uptake in mouse adipose tissue fat at 10 mg/kg, po after 6 hrs; type: ADME, organism-based; parameters: dose 10 mg/kg, route oral; details: read-out: Drug uptake
[13] = Plasma concentration in mouse at 10 mg/kg, po after 4 hrs; type: ADME, organism-based; parameters: dose 10 mg/kg, route oral
[14] = Plasma concentration in mouse at 10 mg/kg, po after 6 hrs; type: ADME, organism-based; parameters: dose 10 mg/kg, route oral
[15] = Plasma concentration in mouse at 10 mg/kg, po after 8 hrs; type: ADME, organism-based; parameters: dose 10 mg/kg, route oral
[16] = test system: Mus musculus; test: Ex vivo inhibition of 11beta-HSD1 in mouse adipose tissue at 10 mg/kg, po after 2 hrs; type: functional
Outline: (§3)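 Mice dosed orally at 10 or 30 mg/kg. Adipose 11β-HSD1 activity measured ex vivo as percent inhibition.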

[17] = test system: Mus musculus; test: Ex vivo inhibition of 11beta-HSD1 in mouse adipose tissue at 30 mg/kg, po after 8 hrs; type: functional; outline: as §3
[18] = Drug uptake in mouse adipose tissue fat at 10 mg/kg, po after 2 hrs; type: ADME, organism-based; parameters: dose 10 mg/kg, route oral; details: read-out: Drug uptake
[19] = Plasma concentration in mouse at 10 mg/kg, po after 2 hrs; type: ADME, organism-based; parameters: dose 10 mg/kg, route oral
[20] = Plasma concentration in mouse at 30 mg/kg, po after 4 hrs; type: ADME, organism-based; parameters: dose 30 mg/kg, route oral
[21] = Drug uptake in mouse adipose tissue fat at 10 mg/kg, po after 8 hrs; type: ADME, organism-based; parameters: dose 10 mg/kg, route oral; details: read-out: Drug uptake
[22] = Plasma concentration in mouse at 30 mg/kg, po after 8 hrs; type: ADME, organism-based; parameters: dose 30 mg/kg, route oral
[23] = Drug uptake in mouse adipose tissue fat at 30 mg/kg, po after 2 hrs; type: ADME, organism-based; parameters: dose 30 mg/kg, route oral; details: read-out: Drug uptake
[24] = Plasma concentration in mouse at 30 mg/kg, po after 6 hrs; type: ADME, organism-based; parameters: dose 30 mg/kg, route oral
[25] = test system: Mus musculus; test: Ex vivo inhibition of 11beta-HSD1 in mouse adipose tissue at 10 mg/kg, po after 4 hrs; type: functional; outline: as §3
[26] = test system: Mus musculus; test: Ex vivo inhibition of 11beta-HSD1 in mouse adipose tissue at 30 mg/kg, po after 4 hrs; type: functional; outline: as §3
[27] = Drug uptake in mouse adipose tissue fat at 10 mg/kg, po after 4 hrs; type: ADME, organism-based; parameters: dose 10 mg/kg, route oral; details: read-out: Drug uptake
[28] = Plasma concentration in mouse at 30 mg/kg, po after 2 hrs; type: ADME, organism-based; parameters: dose 30 mg/kg, route oral
[29] = test system: Plasma; test: Free plasma concentration in mouse at 30 mg/kg, po after 4 hrs; type: ADME, organism-based; parameters: dose 30 mg/kg, route oral; details: in vivo
Outline: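 Mice dosed orally at 30 mg/kg and sampled at 4 h. Free plasma concentration calculated from total plasma level using mouse plasma protein binding.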

[30] = Drug uptake in mouse adipose tissue fat at 30 mg/kg, po after 8 hrs; type: ADME, organism-based; parameters: dose 30 mg/kg, route oral; details: read-out: Drug uptake
[31] = test system: Mus musculus; test: Ex vivo inhibition of 11beta-HSD1 in mouse adipose tissue at 30 mg/kg, po after 2 hrs; type: functional; outline: as §3
[32] = Drug uptake in mouse adipose tissue fat at 30 mg/kg, po after 4 hrs; type: ADME, organism-based; parameters: dose 30 mg/kg, route oral; details: read-out: Drug uptake
[33] = test system: Mus musculus; test: Ex vivo inhibition of 11beta-HSD1 in mouse adipose tissue at 30 mg/kg, po after 6 hrs; type: functional; outline: as §3
[34] = Drug uptake in mouse adipose tissue fat at 30 mg/kg, po after 6 hrs; type: ADME, organism-based; parameters: dose 30 mg/kg, route oral; details: read-out: Drug uptake
[35] = target: 11-beta-hydroxysteroid dehydrogenase 1 (Mus musculus, UniProt P50172); test: Inhibition of mouse 11beta-HSD1 expressed in Escherichia coli using [3H]cortisone as substrate by scintillation proximity assay
11-beta-hydroxysteroid dehydrogenase 1, sequence (P50172 whole entry): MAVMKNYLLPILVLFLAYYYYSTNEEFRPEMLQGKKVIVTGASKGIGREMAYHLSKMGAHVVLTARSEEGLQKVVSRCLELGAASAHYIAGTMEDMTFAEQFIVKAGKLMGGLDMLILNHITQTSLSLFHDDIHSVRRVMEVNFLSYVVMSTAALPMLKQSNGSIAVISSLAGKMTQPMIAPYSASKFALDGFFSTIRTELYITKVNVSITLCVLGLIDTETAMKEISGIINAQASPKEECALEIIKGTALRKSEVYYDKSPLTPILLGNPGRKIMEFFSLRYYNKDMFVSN

[36] = Plasma protein binding in mouse at 30 mg/kg, po after 4 hrs; type: ADME, organism-based; parameters: dose 30 mg/kg, route oral; details: read-out: PPB (converted)
[37] = Half life in Sprague-Dawley rat at 2 mg/kg, iv and 10 mg/kg, po; type: ADME, organism-based; details: in vivo; outline: as §1

## CC(C)[C@]1(C)SC(N[C@H]2C[C@@H]3CC[C@H]2C3)=NC1=O
[1]
  Cp(f): 240 nM
[2]
  fraction unbound at 4 h: 0.099
[3]
  Kp: 1.34
[4]
  bioavailability: 34%
[5]
  half-life: 12.2 h
[6]
  clearance: 19.3 mL/min/kg
[7]
  bioavailability: 31%
[8]
  Vd: 0.9 L/kg
[9]
  half-life: 3.32 h
[10]
  Vd: 1.53 L/kg
[11]
  clearance: 55.2 mL/min/kg

## CC(C)[C@]1(C)SC(N[C@H]2C[C@H]3C[C@@H]2C[C@@H]3O)=NC1=O
[12]
  concentration at 6 h: 220 nM
[13]
  concentration at 4 h: 1050 nM
[14]
  concentration at 6 h: 380 nM
[15]
  concentration at 8 h: 190 nM
[16]
  inhibition in vivo at 10 mg/kg: 38%
[17]
  inhibition in vivo at 30 mg/kg: 36%
[18]
  concentration at 2 h: 980 nM
[4]
  bioavailability: 58%
[19]
  concentration at 2 h: 4500 nM
[20]
  concentration at 4 h: 3590 nM
[21]
  concentration at 8 h: 130 nM
[22]
  concentration at 8 h: 390 nM
[23]
  concentration at 2 h: 4670 nM
[24]
  concentration at 6 h: 1710 nM
[6]
  clearance: 7.33 mL/min/kg
[7]
  bioavailability: > 100%
[25]
  inhibition in vivo at 10 mg/kg: 31%
[26]
  inhibition in vivo at 30 mg/kg: 46%
[27]
  concentration at 4 h: 820 nM
[28]
  concentration at 2 h: 19500 nM
[29]
  Cp(f): 2100 nM
[30]
  concentration at 8 h: 580 nM
[31]
  inhibition in vivo at 30 mg/kg: 51%
[8]
  Vd: 1.43 L/kg
[32]
  concentration at 4 h: 980 nM
[33]
  inhibition in vivo at 30 mg/kg: 36%
[9]
  half-life: 5.72 h
[34]
  concentration at 6 h: 2020 nM
[35]
  Ki: 152 nM
[10]
  Vd: 0.97 L/kg
[36]
  fraction unbound at 4 h: 0.591
[37]
  half-life: 2.17 h
[11]
  clearance: 24.7 mL/min/kg

## CC(C)[C@]1(C)SC(N[C@H]2C[C@H]3C[C@@H]2C[C@H]3O)=NC1=O
[6]
  clearance: 12.3 mL/min/kg
[35]
  Ki: 181 nM
[10]
  Vd: 1.43 L/kg
[37]
  half-life: 2.41 h

## CC(C)[C@]1(C)SC(N[C@H]2C[C@H]3C[C@@H]2CC3=O)=NC1=O
[35]
  Ki: 230 nM

## CC(C)(O)[C@]1(C)SC(N[C@H]2C[C@@H]3CC[C@H]2C3)=NC1=O
[4]
  bioavailability: 53%
[6]
  clearance: 32 mL/min/kg
[10]
  Vd: 0.53 L/kg
[37]
  half-life: 0.24 h
